Experimental data as given in ChEMBL document CHEMBL4513216, “Probing the Open Global Health Chemical Diversity Library for Multistage-Active Starting Points for Next-Generation Antimalarials” (ACS Infect Dis, 2020).

Test: Toxicity liver stage against HepG2, at 10uM
Type: cell-based
Parameters: test concentration 10 uM, cell line HepG2-A16-CD81EGFP
Details: human, HepG2-A16-CD81EGFP cells; read-out: INHIBITION
Outline: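 Uninfected HepG2-A16-CD81EGFP cells, 3 × 10^3 per well, 1536-well, plated on prespotted compound at 10 μM final, parasite-free screening media added to match infected plates; puromycin 10 μM positive, DMSO 0.5% negative; run in parallel with 48 h PbLuc assay at 37 °C, 5% CO2; viability by CellTiter-Glo luminescence, normalized to controls.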

Compound | cytotoxicity at 10 µM [%]
COc1ccc(NC(=O)C2CC(=O)n3cnnc3S2)cc1 (stereo unspecified) | 1.64
COc1ccccc1COCC(O)CN(C)Cc1cccc(Cl)c1 (stereo unspecified) | -1.28
CC(=O)N1CCC(N2CCOC[C@H]2c2nc(C(C)(C)C)c[nH]2)CC1 | 6.51
CCOCc1nc(N2CCOCC2)sc1C(=O)NCCCc1ccco1 | -87.3
Cc1ccn(CCC(=O)NC(C)Cc2ccco2)n1 (stereo unspecified) | -4.1
O=C1c2cccnc2OC(CN2CCOCC2)CN1CC1CC1 (stereo unspecified) | -6.17
COc1ccc2c(ccn2CCC(=O)NCCCC(=O)O)c1 | 5.7
COC(=O)[C@@H](NC(=O)c1snnc1-c1ccc(OC)cc1)C(C)C | 4.96
CC(C)C(=O)Nc1ccc2c(c1)ncn2CC(=O)NCCN(C)C | -9.1
COc1ccc2nnc(CCC(=O)Nc3nc(C)c(C)s3)n2n1 | -3.18
O=C(c1cnn2c1OCCC2)N1CCN(C(=O)C2CCCO2)CC1 (stereo unspecified) | -6.19
COc1cc(OC)cc(C(=O)NCc2nn(C)c3c2COCC3)c1 | 6.17
O=C([C@H]1COC[C@H]2CN(CC3CCC3)C[C@H]21)N1CCOCC1 | 17.3
Cc1cc(CN2C[C@@H]3COC[C@]3(c3nnc(C)o3)C2)no1 | -2.11
CN1CCc2c(C#N)c(NCc3ccccc3)n3cnnc3c2C1 | 3.93
Cn1nc(CNC(=O)c2nc3ccccc3s2)c2c1CCOC2 | -3.16
Cc1ncsc1CN1C[C@@H](OCC2CC2)[C@H]2OCCC[C@H]21 | -9.76
CCNC(=O)c1nc2c(s1)CCCN2S(C)(=O)=O | -12.6
CCCNC(=O)c1nn(CC)cc1Cl | 6.11

Compound | cytotoxicity at 10 µM [%]
CCn1cc(NC(=O)CN2C(=O)CC(C)(C)c3ccccc32)cn1 | -1.7
CCn1nc(C)c2nnn(CC(=O)Nc3cccc(Cl)c3)c(=O)c21 | 4.47
CC(C)(C)C(=O)NCCc1cc2nc(-c3ccncc3)ccn2n1 | 6.66
COc1ccc2c(c1)CC(C1CCOCC1)N(C(=O)c1cnccn1)C2 (stereo unspecified) | 5.21
CC(=O)N1CCCC(C(=O)c2cnn(-c3ccc(F)cc3)c2N)C1 (stereo unspecified) | 5.82
O=C(Cn1cc(Cl)cn1)N1CCCC(c2cc3ccccc3cn2)C1 (stereo unspecified) | -27.3
Cc1cccnc1CN1CC[C@@](C)(O)[C@H](Oc2ccccc2)C1 | -9.11
CC1CCN(C(=O)c2cnc(CC3CCCN(C)C3)cn2)CC1 (stereo unspecified) | -11.7
Cc1cc(-c2cnc(NCc3ccccn3)nc2C(C)C)on1 | -1.51
COCC(=O)N1CCCC1c1cccc(Cc2ccccc2F)n1 (stereo unspecified) | -37.7
O=C(NC1CC1)c1cc(C2CC2)nc2onc(C3CCNCC3)c12 | 7.16
CC(O)c1cn(Cc2ccc(Cl)cc2)nn1 (stereo unspecified) | 8.75
O=S(=O)(c1ccc(F)cc1Cl)N1CCCC1c1ccncc1 (stereo unspecified) | -7.95
Cc1ccnc2c1NC(=O)CN2C(=O)CCc1ccccc1 | -20.1
CCOc1c(F)cccc1C(=O)N(C)CCc1ccccn1 | 18.6
O=C(C(c1ccccc1)S(=O)(=O)c1ccccn1)N1CCCCC1 (stereo unspecified) | 5.7
COc1ccc(C2(C(=O)NC3CCc4nccn4C3)CCCC2)cc1 (stereo unspecified) | 4.48
CC(C)c1ncc(C(=O)N(C)c2ccc(Br)cn2)s1 | 9.12
CCN(CC)C(CNC(=O)CCc1nc(C(C)C)no1)c1ccco1 (stereo unspecified) | 5.91

Compound | cytotoxicity at 10 µM [%]
CCC1CCC(N(Cc2cc(=O)n(C)c(=O)n2C)C2CC2)CC1 (stereo unspecified) | 22.6
CCC(CC)C(=O)NCc1c(C)nn(C)c1N1CCCN(C)CC1 | 0.295
CCOC(=O)C1CCCN(Cc2cc(C#N)n(C)c2C)C1 (stereo unspecified) | 0.0308
O=C(COC1CCCC1)N1CCCC1c1noc(C2CC2)n1 (stereo unspecified) | 11
CN(C)CCn1c(=O)oc2ccc(NC(=O)CSc3ccccc3)cc21 | -3.51
Cc1ccc(CN(C(=O)NCc2nnc3n2CCCCC3)C2CC2)o1 | 9.35
CCc1nc(CN2CCCC(N(C)Cc3cnc(C)cn3)C2)no1 (stereo unspecified) | -5.66
Cc1ccc(NCCNC(=O)c2cc(CC(C)C)n[nH]2)nn1 | 0.37
Cc1cc(NCCNS(=O)(=O)c2cccc(Cl)c2)nc(C)n1 | 2.9
Cc1cc(S(=O)(=O)NC(=O)CCc2cncc(F)c2)c(C)s1 | -1.99
O=C(c1[nH]nc(C2CC2)c1Cl)N1CCN(C2CC2)C(=O)C1 | -4.81
Cc1cc(C(=O)N2CCCC(N3CCCCCC3)C2)nn1C(C)(C)C (stereo unspecified) | -4.4
Cc1cnn(CCNC(C)c2nnc(-c3cccc(Cl)c3)o2)c1 (stereo unspecified) | -1.41
Cc1ccc2cc(C(=O)N3CCN(C(=O)c4ccoc4)CC3)[nH]c2c1 | -43.6
CN1CCC(N(C)c2ccccc2CNCc2ccco2)CC1 | -9.05
COCCN(Cc1ccccn1)C(=O)c1ccc(=O)n(C)c1 | -16.8
CC(C)(C)C(NCC(=O)N1CCNC(=O)C1)c1ccccc1 (stereo unspecified) | -10.7
CNC(=O)c1c(C)cccc1NCc1nnc(C2CC2)o1 | 2.41
